Measurements reported in ChEMBL document CHEMBL1152800, “Aza-analogue dibenzepinone scaffolds as p38 mitogen-activated protein kinase inhibitors: design, synthesis, and biological data of inhibitors with improved physicochemical properties” (J Med Chem, 2009).
In brackets after ≈: the same amount, converted by molar mass.

Legend:
[1] = target: Mitogen-activated protein kinase 14 (Homo sapiens, UniProt Q16539); test: Inhibition of p38alpha MAPK by cell-free enzyme immunosorbent assay
[2] = Lipophilicity, CHI in methanol by fast-gradient HPLC; type: physicochemical
In short: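 Chromatographic hydrophobicity index measured by fast-gradient reversed-phase HPLC with methanol as organic modifier. The index is calculated from the compound's retention time. It approximates the volume percentage of methanol needed for equal distribution of the compound between mobile and stationary phases.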

[3] = Aqueous solubility in HCl/H2O at pH 1; type: physicochemical

Sequence of Mitogen-activated protein kinase 14 (Q16539 whole entry): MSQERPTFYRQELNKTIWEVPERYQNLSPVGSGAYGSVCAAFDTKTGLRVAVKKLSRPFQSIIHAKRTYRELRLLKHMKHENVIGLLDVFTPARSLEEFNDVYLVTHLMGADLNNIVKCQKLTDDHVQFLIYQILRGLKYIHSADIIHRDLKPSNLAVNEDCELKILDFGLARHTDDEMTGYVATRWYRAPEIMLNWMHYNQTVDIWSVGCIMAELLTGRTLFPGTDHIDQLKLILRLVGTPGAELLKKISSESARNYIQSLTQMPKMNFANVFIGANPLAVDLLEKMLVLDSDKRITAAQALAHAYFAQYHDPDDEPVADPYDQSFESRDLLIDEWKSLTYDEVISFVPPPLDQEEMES

Structure (SMILES)	IC50 [1] [nM]	CHI [2] [%]	solubility [3] [µg/mL]
Nc1cc(F)ccc1Nc1ccc2c(c1)OCc1ccccc1C2=O	40		
Nc1ccccc1Nc1ccc2c(=O)c3cnccc3ccc2c1	1950	71.4	
Nc1ccccc1Nc1ccc2c(c1)CCc1ncccc1C2=O	310	73.9	1200 (≈ 3800 µM)
O=c1c2ccc(Nc3ccc(F)cc3F)cc2ccc2ncccc12	330	82.9	
Nc1ccccc1Nc1ccc2c(c1)CCc1ccccc1C2=O		82.6	< 10
Nc1cc(F)ccc1Nc1ccc2c(c1)OCc1ncccc1C2=O	2730	70.9	
O=C1c2ccccc2CCc2cc(Nc3ccc(F)cc3F)ccc21	130	88.1	< 10
Nc1ccccc1Nc1ccc2c(c1)OCc1ncccc1C2=O	2680	69	
Nc1cc(F)ccc1Nc1ccc2c(c1)CCc1ncccc1C2=O	1190	72.9	
Nc1ccccc1Nc1ccc2c(c1)OCc1ccccc1C2=O		75.2	
Nc1cc(F)ccc1Nc1ccc2c(c1)CCc1ccccc1C2=O	130	82.8	
O=C1c2ccc(Nc3ccc(F)cc3F)cc2CCc2ncccc21	240	81.2	486 (≈ 1440 µM)
Nc1ccccc1Nc1ccc2c(=O)c3cccnc3ccc2c1	1080	73.4	
Nc1ccccc1Nc1ccc2c(c1)CCc1cccnc1C2=O	440	65.8	
O=c1c2ccccc2ccc2cc(Nc3ccc(F)cc3F)ccc12	2530	88.7	
O=C1c2ccc(Nc3ccc(F)cc3F)cc2OCc2ncccc21	180	83.2	
